Reference: ChEMBL document CHEMBL1944598, “First synthesis and anticancer activity of novel naphthoquinone amides” (Eur J Med Chem, 2012)
Active and inactive are the calls of the source. The calls are words filed in the database; no cut-off is given here.

Key:
Vero = test: Cytotoxicity against african green monkey Vero cells expressing GFP after 4 days by fluorescence assay; format: cell-based; conditions: Chlorocebus sabaeus, 96 h
Outline: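 Vero (African green monkey kidney) cells stably transfected with pEGFP-N1, kept in MEM with 10% heat-inactivated FBS, 2 mM L-glutamine, 1 mM pyruvate, geneticin. Cells seeded at 3.3 × 10⁴ cells/mL onto compounds diluted in 0.5% DMSO, 4 days at 37 °C, 5% CO₂. Bottom-read fluorescence (ex 485/em 535 nm), day-0 background subtracted. IC50 by curve fit from 6 two-fold dilutions.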

KB = test: Cytotoxicity against human KB cells after 3 days by resazurin microplate assay; format: functional, cell-based
Outline: (§1)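 Log-phase cells seeded at 7×10^4 cells/mL (KB) or 9×10^4 cells/mL (MCF-7) onto compounds in 0.5% DMSO. Incubated 3 days at 37 °C, 5% CO₂, then resazurin added for 4 h. Fluorescence read at ex 530/em 590 nm. IC50 by curve fit from 6 two-fold serial dilutions. Doxorubicin positive, 0.5% DMSO negative control. Mean of three replicates ± SD.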

NCI-H187 = test: Cytotoxicity against human NCI-H187 cells after 5 days by resazurin microplate assay; format: functional, cell-based; conditions: NCI-H187, 120 h
Outline: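 Log-phase NCI-H187 cells diluted to 9×10^4 cells/mL and seeded onto compounds in 0.5% DMSO. After 5 days at 37 °C, 5% CO₂, resazurin added for 4 h. Fluorescence read at ex 530/em 590 nm. IC50 fitted from 6 two-fold serial dilutions. Doxorubicin and 0.5% DMSO controls. Mean of three replicates ± SD.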

MCF7 = test: Cytotoxicity against human MCF7 cells after 3 days by resazurin microplate assay; format: functional, cell-based; outline: as §1
[1] = biological target: DNA topoisomerase 2-alpha (Homo sapiens) (UniProt P11388); test: Inhibition of human topoisomerase 2alpha-mediated decatenation of kinetoplast DNA at 10 uM after 1 hr using ethidium bromide by agarose gel electrophoresis analysis relative to doxorubicin
Outline: (§2)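 Doxorubicin as positive control. Stopped with Sarkosyl loading dye. Run on 1% agarose in 0.5x TBE with ethidium bromide at 50 V, imaged under UV. Decatenated and linearized kDNA used as markers.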

[2] = biological target: DNA topoisomerase 2-alpha (Homo sapiens) (UniProt P11388); test: Inhibition of human topoisomerase 2alpha-mediated decatenation of kinetoplast DNA at 50 uM after 1 hr using ethidium bromide by agarose gel electrophoresis analysis; outline: as §2
[3] = biological target: DNA topoisomerase 2-alpha (Homo sapiens) (UniProt P11388); test: Inhibition of human topoisomerase 2alpha-mediated decatenation of kinetoplast DNA at 20 uM after 1 hr using ethidium bromide by agarose gel electrophoresis analysis; outline: as §2
[4] = Homo sapiens, KB, 72 h, read-out: IC50
[5] = Homo sapiens, MCF7, 72 h, read-out: IC50

Sequence of DNA topoisomerase 2-alpha (Homo sapiens) (P11388 whole entry): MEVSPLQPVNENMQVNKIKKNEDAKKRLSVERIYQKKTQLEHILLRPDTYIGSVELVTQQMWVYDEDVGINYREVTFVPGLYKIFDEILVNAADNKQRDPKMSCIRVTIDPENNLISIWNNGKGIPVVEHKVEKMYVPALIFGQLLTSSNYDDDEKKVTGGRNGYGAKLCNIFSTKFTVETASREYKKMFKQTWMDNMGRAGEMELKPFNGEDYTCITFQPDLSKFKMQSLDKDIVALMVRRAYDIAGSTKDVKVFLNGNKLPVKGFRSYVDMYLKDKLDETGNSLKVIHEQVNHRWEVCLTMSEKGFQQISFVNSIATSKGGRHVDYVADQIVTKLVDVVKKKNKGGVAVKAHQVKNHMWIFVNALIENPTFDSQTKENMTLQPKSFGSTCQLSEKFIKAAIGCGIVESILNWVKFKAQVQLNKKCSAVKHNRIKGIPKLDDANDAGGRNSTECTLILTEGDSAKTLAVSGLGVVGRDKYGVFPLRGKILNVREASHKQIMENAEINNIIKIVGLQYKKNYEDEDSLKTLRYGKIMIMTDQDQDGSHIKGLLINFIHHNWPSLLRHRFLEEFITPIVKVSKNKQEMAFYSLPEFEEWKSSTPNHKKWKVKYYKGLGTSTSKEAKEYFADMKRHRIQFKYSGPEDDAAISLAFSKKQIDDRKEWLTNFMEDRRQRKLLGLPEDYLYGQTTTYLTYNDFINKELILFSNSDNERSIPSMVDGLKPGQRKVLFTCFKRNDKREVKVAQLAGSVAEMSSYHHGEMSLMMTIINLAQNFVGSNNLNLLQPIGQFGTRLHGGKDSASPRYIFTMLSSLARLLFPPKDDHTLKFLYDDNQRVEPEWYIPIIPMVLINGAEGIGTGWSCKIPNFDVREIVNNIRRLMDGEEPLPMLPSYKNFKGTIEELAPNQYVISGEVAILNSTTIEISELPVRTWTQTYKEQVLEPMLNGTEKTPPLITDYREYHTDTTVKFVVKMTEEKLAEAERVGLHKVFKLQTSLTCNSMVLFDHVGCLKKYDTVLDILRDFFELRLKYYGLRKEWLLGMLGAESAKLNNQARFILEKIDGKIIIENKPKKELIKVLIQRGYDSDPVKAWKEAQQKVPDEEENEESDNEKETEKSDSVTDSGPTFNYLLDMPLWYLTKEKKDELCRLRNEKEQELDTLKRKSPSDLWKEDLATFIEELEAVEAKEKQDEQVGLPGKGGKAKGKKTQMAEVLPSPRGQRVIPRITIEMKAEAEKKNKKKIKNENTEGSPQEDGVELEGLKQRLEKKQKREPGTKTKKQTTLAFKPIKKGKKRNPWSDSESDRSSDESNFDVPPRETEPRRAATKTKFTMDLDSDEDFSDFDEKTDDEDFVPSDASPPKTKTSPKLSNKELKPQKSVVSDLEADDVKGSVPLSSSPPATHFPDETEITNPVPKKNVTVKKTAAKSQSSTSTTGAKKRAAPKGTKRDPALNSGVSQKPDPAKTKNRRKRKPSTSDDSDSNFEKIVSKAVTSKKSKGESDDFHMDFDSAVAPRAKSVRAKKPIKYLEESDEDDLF

Compound: CC(C)(CNC(=O)c1ccccc1)CC1=C(O)C(=O)c2ccccc2C1=O
- IC50 (Vero): 50.5 µM
- IC50 (KB; [4]): 15.2 µM
- IC50 (NCI-H187): 40.1 µM
- IC50 (MCF7; [5]): 37.1 µM

Compound: CC(C)(CNC(=O)c1ccccc1O)CC1=C(O)C(=O)c2ccccc2C1=O
- IC50 (Vero): 32.1 µM
- IC50 (KB; [4]): 44.9 µM
- inhibition [1]: inactive
- inhibition [2]: Active
- IC50 (NCI-H187): 8.83 µM
- IC50 (MCF7; [5]): 28.1 µM

Compound: COC1=C(CC(C)(C)CNC(=O)c2ccc3ccccc3c2)C(=O)c2ccccc2C1=O
- IC50 (Vero): 36 µM
- IC50 (KB; [4]): 34.1 µM
- IC50 (NCI-H187): 25.7 µM
- IC50 (MCF7; [5]): 52.5 µM

Compound: COc1ccccc1C(=O)NCC(C)(C)CC1=C(O)C(=O)c2ccccc2C1=O
- IC50 (Vero): 31.2 µM
- IC50 (KB; [4]): 26.3 µM
- IC50 (NCI-H187): 42.9 µM
- IC50 (MCF7; [5]): 111 µM

Compound: COC1=C(CC(C)(C)CNC(=O)c2cc(OC)c3ccccc3c2OC)C(=O)c2ccccc2C1=O
- IC50 (Vero): 30.1 µM
- IC50 (KB; [4]): 41.2 µM
- IC50 (NCI-H187): 19.6 µM
- IC50 (MCF7; mcf7): Not Active

Compound: COC1=C(CC(C)(C)CNC(=O)c2ccccc2)C(=O)c2ccccc2C1=O
- IC50 (Vero): 12.3 µM
- IC50 (KB; [4]): 117 µM
- IC50 (NCI-H187): 19.1 µM
- IC50 (MCF7; [5]): 61.8 µM

Compound: COc1c(C(=O)NCC(C)(C)CC2=C(O)C(=O)c3ccccc3C2=O)ccc2ccccc12
- IC50 (Vero): 47.3 µM
- IC50 (KB; [4]): 66.9 µM
- IC50 (NCI-H187): 37 µM
- IC50 (MCF7; [5]): 39.8 µM

Compound: COc1cccc2c1C(=O)c1c(O)c3c(c(O)c1C2=O)C[C@@](O)(C(=O)CO)C[C@@H]3O[C@H]1C[C@H](N)[C@H](O)[C@H](C)O1 [DOXORUBICIN]
- IC50 (Vero): 28.8 µM
- IC50 (KB; [4]): 0.9 µM
- IC50 (NCI-H187): 0.16 µM

Compound: COC1=C(CC(C)(C)CNC(=O)c2cc(OC)ccc2OC)C(=O)c2ccccc2C1=O
- IC50 (Vero): 36.2 µM
- IC50 (KB; [4]): 34.3 µM
- IC50 (NCI-H187): 74.3 µM
- IC50 (MCF7; [5]): 57.9 µM

Compound: COC1=C(CC(C)(C)CNC(=O)c2ccc3ccccc3c2OC)C(=O)c2ccccc2C1=O
- IC50 (Vero): 60.6 µM
- IC50 (KB; [4]): 64.1 µM
- IC50 (NCI-H187): 53.2 µM
- IC50 (MCF7; [5]): 95.7 µM

Compound: COc1ccc(O)c(C(=O)NCC(C)(C)CC2=C(O)C(=O)c3ccccc3C2=O)c1
- IC50 (Vero): 31.1 µM
- IC50 (KB; kb): Not Active
- IC50 (NCI-H187): 15 µM
- IC50 (MCF7; [5]): 39.6 µM

Compound: COc1cc(C(=O)NCC(C)(C)CC2=C(O)C(=O)c3ccccc3C2=O)c(OC)c2ccccc12
- IC50 (Vero): 17.7 µM
- IC50 (KB; [4]): 47 µM
- inhibition [1]: inactive
- inhibition [2]: Active
- IC50 (NCI-H187): 19.8 µM
- IC50 (MCF7; mcf7): Not Active

Compound: CC(C)(CNC(=O)c1ccc2ccccc2c1)CC1=C(O)C(=O)c2ccccc2C1=O
- IC50 (Vero): 46.6 µM
- IC50 (KB; [4]): 9 µM
- inhibition [1]: inactive
- inhibition [2]: Active
- IC50 (NCI-H187): 19.5 µM
- IC50 (MCF7; [5]): 28.2 µM

Compound: COc1ccc(OC)c(C(=O)NCC(C)(C)CC2=C(O)C(=O)c3ccccc3C2=O)c1
- IC50 (Vero): 89.1 µM
- IC50 (KB; [4]): 86.6 µM
- IC50 (NCI-H187): 40.9 µM
- IC50 (MCF7; [5]): 99.4 µM

Compound: COC1=C(CC(C)(C)CNC(=O)c2ccccc2OC)C(=O)c2ccccc2C1=O
- IC50 (Vero): 27.3 µM
- IC50 (KB; [4]): 33.2 µM
- IC50 (NCI-H187): 34.7 µM
- IC50 (MCF7; [5]): 70.7 µM

Compound: COc1cc(C(=O)NCC(C)(C)CC2=C(O)C(=O)c3ccccc3C2=O)c(O)c2ccccc12
- IC50 (Vero): 15.8 µM
- inhibition [3]: Active
- IC50 (KB; [4]): 8.62 µM
- inhibition [1]: inactive
- inhibition [2]: Active
- IC50 (NCI-H187): 26 µM
- IC50 (MCF7; [5]): 35.6 µM

Compound: CC(C)(CNC(=O)c1ccc2ccccc2c1O)CC1=C(O)C(=O)c2ccccc2C1=O
- IC50 (Vero): 93.7 µM
- inhibition [3]: Active
- IC50 (KB; [4]): 26.9 µM
- inhibition [1]: inactive
- inhibition [2]: Active
- IC50 (NCI-H187): 14.4 µM
- IC50 (MCF7; [5]): 79.5 µM
